Experimental findings from ChEMBL document CHEMBL1141560, “Alpha,beta-cyclic-beta-benzamido hydroxamic acids: novel templates for the design, synthesis, and evaluation of selective inhibitors of TNF-alpha converting enzyme (TACE)” (Bioorg Med Chem Lett, 2008) are described below.

Common to all, as to assay type: ADME, organism-based
The nature of data set [1]: Half life in rat at 5.0 mg/kg, iv. More on the design: dose 5 mg/kg, route intravenous. The settings on record: in vivo. In outline:
(§1)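 Rats given 5.0 mg/kg IV or PO by n-in-1 cassette dosing; three animals per dosing group, parameters reported as the group average.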

A short description of data set [2]: Clearance in rat at 5.0 mg/kg, iv. Set-up: dose 5 mg/kg, route intravenous. To be noted: in vivo. In outline: as §1
Data set [3] can be described thus: Volume of distribution at steady state in rat at 5.0 mg/kg, iv. More on the design: dose 5 mg/kg, route intravenous. The settings on record: in vivo, read-out: Vdss. In outline: as §1
Data set [4] is described as follows: AUC in rat at 5.0 mg/kg, iv. Set-up: dose 5 mg/kg, route intravenous. The settings on record: plasma. In outline:
as §1

The nature of data set [5]: Half life in rat at 5.0 mg/kg, po. More on the design: dose 5 mg/kg, route oral. The settings on record: in vivo. In outline:
as §1

Data set [6] in a line: AUC in rat at 5.0 mg/kg, po. To be noted: plasma. More on the design: dose 5 mg/kg, route oral. In outline: as §1
A short description of data set [7]: Oral bioavailability in rat at 5.0 mg/kg. To be noted: in vivo. Put shortly:
as §1

A short description of data set [8]: Half life in rat at […], iv. More on the design: dose 3.3 mg/kg, route intravenous. The settings on record: in vivo.
The nature of data set [9]: Clearance in rat at […], iv. More on the design: dose 3.3 mg/kg, route intravenous. To be noted: in vivo.
A short description of data set [10]: Volume of distribution at steady state in rat at […], iv. Set-up: dose 3.3 mg/kg, route intravenous. The settings on record: in vivo, read-out: Vdss.
Data set [11] can be described thus: AUC in rat at […], iv. More on the design: dose 3.3 mg/kg, route intravenous. The settings on record: plasma.
Data set [12] can be described thus: Half life in rat at […], po. More on the design: dose 3.3 mg/kg, route oral. To be noted: in vivo.
Data set [13] is described as follows: AUC in rat at […], po. Set-up: dose 3.3 mg/kg, route oral. To be noted: plasma.
The nature of data set [14]: Oral bioavailability in rat at […]. The settings on record: in vivo.
Data set [15] can be described thus: Oral bioavailability in rat. To be noted: in vivo.

SMILES strings stand for the structures.

On to `Cc1cc(COc2ccc(C(=O)N[C@@H]3COC[C@@H]3C(=O)NO)cc2)c2ccccc2n1`, for which the half-life (commonly how long it takes for the measured level to halve) is 2.1 h in data set [1] and 2.9 h in data set [5]. In addition, in data set [2], the clearance (in general, the rate of elimination divided by the concentration) was 38.3 mL/min/kg. Also, in data set [3], the Vd stood at 0.8 L/kg. Moreover, the AUC (usually the area under the concentration-time curve, a measure of exposure) in data set [4] was 4.06 µM·h; in data set [6], 0.846 µM·h. In addition, the bioavailability (commonly the share of a dose that reaches the circulation, judged against a reference dose that is usually intravenous) in [7] is 21%.
For `C#CCN1C[C@H](C(=O)NO)[C@H](NC(=O)c2ccc(OCc3cc(C)nc4ccccc34)cc2)C1`, the half-life in data set [8] is 2.9 h; in [12], 3.1 h. For the same compound, in data set [9], the clearance was 55 mL/min/kg. In data set [10], the Vd amounted to 1.7 L/kg. Moreover, the results for the AUC in [11] and in [13] were 2.23 µM·h and 0.567 µM·h, respectively. In data set [14], this compound gave a bioavailability of 25%.
In the case of `Cc1cc(COc2ccc(C(=O)N[C@@H]3CN(S(C)(=O)=O)C[C@@H]3C(=O)NO)cc2)c2ccccc2n1`, the bioavailability in [15] was 3%.
